m5-HT2A agonist: mouse HTR2A agonism via beta-arrestin recruitment; CHO-K1 mHTR2A beta-arrestin complementation, luminescence; percent of 30 µM serotonin response; P35363; activation, % at 7.6 µM; 0.66% of 360,000 active;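 active = activation above a run cutoff, the mean activation of all tested compounds plus 3 SD, cut at about 14% in these data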;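 note: 0% = plate median of compound wells and 100% = 30 µM serotonin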
Target sequence (P35363 whole entry, looked up): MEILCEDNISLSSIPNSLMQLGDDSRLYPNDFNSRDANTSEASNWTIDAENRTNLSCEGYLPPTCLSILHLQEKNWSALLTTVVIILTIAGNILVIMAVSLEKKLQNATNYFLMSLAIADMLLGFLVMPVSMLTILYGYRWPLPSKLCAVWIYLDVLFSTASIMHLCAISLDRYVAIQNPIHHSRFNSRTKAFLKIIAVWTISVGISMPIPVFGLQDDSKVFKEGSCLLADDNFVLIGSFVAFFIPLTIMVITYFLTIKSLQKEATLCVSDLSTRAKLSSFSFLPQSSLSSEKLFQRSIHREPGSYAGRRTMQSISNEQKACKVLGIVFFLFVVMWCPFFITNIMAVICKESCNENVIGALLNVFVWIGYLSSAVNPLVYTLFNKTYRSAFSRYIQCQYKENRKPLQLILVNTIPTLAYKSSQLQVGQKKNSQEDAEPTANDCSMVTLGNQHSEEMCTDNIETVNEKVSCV
CHRM1 antagonist: antagonists of human M1 muscarinic receptor; inhibition, % at 3 µM; 1.3% of 360,000 active; CHO-K1 hM1, Fluo-8 calcium fluorescence, ACh EC80 antagonist; AID 588852;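 active = percent inhibition above its own plate's cutoff, namely the mean of that plate's compound wells plus 3 SD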;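 note: peak over basal fluorescence ratio during 140 s after agonist addition; 0% = ACh EC80 plus DMSO and 100% = DMSO alone without agonist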
CHRM1 PAM: potentiates human M1 receptor response to acetylcholine | CHO-K1 hM1, Fluo-8 calcium fluorescence, ACh EC20; 0% = ACh EC20, 100% = maximal ACh | activation, % at 3 µM | AID 588819 | 0.088% of 360,000 active | P11229; in the data active = activation above about 19%, passing the limit was not always enough
TAAR1 antagonist: human TAAR1 antagonism; CHO RD-HGA16 TAAR1, Fluo-8 calcium fluorescence, antagonist; 1.5% of 360,000 active; inhibition, % at 3 µM; Q96RJ0;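 active = inhibition above a per-plate cutoff, the mean inhibition of test compounds on that plate plus 3 SD, cut at about 49% in these data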;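 note: 0% = DMSO plus EC80 beta-PEA response and 100% = DMSO alone without agonist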
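Material: CHO RD-HGA16 cells bearing hTAAR1; compound dosing: one-point dosing, 3 µM nominal final; schedule: dye loading 75 min at 37 °C, then 30 min room temperature; measured by: calcium fluorescence with Fluo-8; control set: vehicle and agonist controls; replication: n of 1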
TAAR1 agonist: human TAAR1 agonism; 0.99% of 360,000 active; activation, % at 3 µM; CHO RD-HGA16 TAAR1, Fluo-8 calcium fluorescence; vehicle wells 0%, saturating PEA agonist 100%; AID 624467;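 active = activation above the mean activation of all test compounds in the run plus 3 SD, cut at about 38% in these data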
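Assay system – CHO-derived RD-HGA16 cells with stable Gα16 and human TAAR1 · Compound dosing – one-point dosing at 3 µM (nominal) · Incubation – 17-24 h seeding, 75 min 37 °C dye, 30 min RT · Measured by – kinetic Fluo-8 calcium fluorescence · Control set – DMSO vehicle as 0%, PEA at EC100 as 100% · Repeats – single well for each compound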
CHRM1 agonist: human M1 muscarinic receptor agonism; CHO-K1 hM1, Fluo-8 calcium fluorescence, agonist mode; 0% DMSO, 100% acetylcholine EC100; activation, % at 3 µM; 0.33% of 360,000 active; AID 588814;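 active = activation above the run's mean compound activation plus 3 SD, cut at about 16% in these data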;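 note: peak over basal fluorescence ratio within a 140 s kinetic read after compound addition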
* hit, by the source's call; nt = no result shown. Hits are enriched below; roughly 3.9% of the tested compounds scored in any of these assays.

SMILES | m5-HT2A agonist | CHRM1 antagonist | CHRM1 PAM | TAAR1 antagonist | TAAR1 agonist | CHRM1 agonist
O=C(Nc1nnc(S(=O)(=O)N2CCCCCC2)s1)c1ccccc1F | 2.4 | 30.6* | -16.5 | 8.2 | 3.6 | 0.3
O=C(NCC1CCCO1)c1ccc(N2CCCCC2)c([N+](=O)[O-])c1 (stereo not drawn) | -2.7 | -15.3 | 13.4 | -15.5 | 0.5 | -5.8
COC(=O)/C=C1\SC(=Nc2ccc(Cl)c(Cl)c2)NC1=O | 0.3 | 2.1 | -2.4 | 12.2 | 3.0 | -0.5
Cc1ccc(C2=NS(=O)(=O)N(C)C(C(=O)Nc3ccc(F)cc3F)=C2)cc1 | -7.9 | 34.2* | -24.0 | 10.0 | 1.3 | 2.0
CC(OC(=O)CC1CC2CCC1C2)C(=O)Nc1cccc(S(=O)(=O)N2CCOCC2)c1 (stereo not drawn) | 5.0 | -26.2 | 24.4* | -2.3 | 2.9 | 5.9
Cc1ccc(C(O)(COC(=O)C(C)C)COC(=O)C(C)C)c(O)c1 | 1.6 | -9.7 | -2.5 | 2.1 | -1.0 | -1.9
Cc1ccc(-n2nc(C(=O)c3ccccc3)n3c(=O)cc(-c4ccccc4)nc23)cc1 | -4.3 | 37.3* | -5.8 | -8.6 | 8.4 | -4.1
COC(=O)c1cccc(S(=O)(=O)N(Cc2ccco2)Cc2cc3cc(OC)c(OC)cc3[nH]c2=O)c1 | 3.3 | 6.9 | -2.6 | 22.5 | 8.9 | -10.6
Cc1cc(C(=O)NNc2ccc(F)cc2)no1 | 9.5 | 1.5 | 3.4 | -2.9 | 3.5 | -1.5
Fc1ccccc1C1c2[nH]c3ccccc3c2CCN1Cc1cccn1-c1ncccn1 (stereo not drawn) | -3.7 | 13.0 | -14.7 | -1.6 | 8.3 | -8.4
CC(C)(C)N(Cc1ccccc1)C(=O)c1ccc(Cl)cc1[N+](=O)[O-] | 2.6 | 38.9* | -28.7 | 33.7 | 3.7 | -10.2
CN(C)CCC(O)(c1ccccc1)c1ccccc1Cl (stereo not drawn) | -5.6 | 37.8* | -24.1 | -17.2 | 7.3 | -8.5
CCC(C)c1ccccc1OCCOCCN1CCCC1 (stereo not drawn) | -5.2 | 18.4 | -16.7 | -3.2 | 3.2 | -7.9
CCc1nn(CC(=O)N2CCN(c3ccc(OC)cc3)CC2)c(=O)c2cc3occc3n12 | 8.2 | -17.2 | 17.6 | -15.3 | 3.8 | -0.3
COc1cc(-c2ccc3oc(-c4ccsc4)cc(=O)c3c2)cc(OC)c1OC | 1.6 | 20.0 | -10.5 | 49.9* | 9.1 | -3.2
O=S(=O)(c1ccc(Cl)c(Cl)c1)c1snnc1-c1ccccc1 | -10.9 | 75.4* | -21.3 | nt | nt | -4.0
CCCCNc1c(-c2ccc(SC(C)CC)cc2)nc2ccccn12 (stereo not drawn) | -0.2 | 28.2 | -13.2 | 96.4* | 11.6 | -6.0
CN(c1cccc(Cl)c1)S(=O)(=O)c1cccc(C(=O)Nc2nc3ccccc3[nH]2)c1 | -2.7 | 30.0 | -14.9 | 61.0* | 12.1 | -5.7
COc1ccc(/C=N/NC(=O)c2ccc3ccccc3c2)cc1OS(=O)(=O)c1ccc(NC(C)=O)cc1 | -3.2 | 26.1 | -15.4 | 74.4* | 12.2 | -3.2
COc1ccccc1Cc1c(-c2ccccc2)nc2c(C)cc(Br)cn12 | 1.0 | -6.8 | 1.4 | -19.5 | -2.7 | -2.6
c1ccc(N2CCN(c3nc4cc5c(cc4s3)OCO5)CC2)cc1 | -2.6 | -0.4 | 3.9 | 7.1 | 5.1 | -2.6
COc1cccc(CNc2nc(NCc3ccccc3)nc3ccsc23)c1 | -10.1 | 45.8* | -27.8 | 96.4* | 49.0* | 15.2
Cc1c(Cl)cccc1NC(=O)C1=COCCO1 | -2.0 | 1.7 | -0.9 | -24.0 | 0.6 | -3.1
O=[N+]([O-])c1ccc(NCCCc2ccccc2)cc1 | -6.3 | 19.1 | -21.2 | 52.4* | -0.8 | -6.1
O=C(/C=C/c1ccco1)Nc1ccc(Oc2ccc(Cl)cc2)cc1 | -4.3 | 14.2 | -1.4 | 78.1* | 9.8 | -1.1
CC(C)C(=O)N1CCN(c2ccc(NC(=O)c3cccs3)cc2Cl)CC1 | -0.3 | 2.1 | -5.9 | 29.8 | 22.6 | -3.0
CCCc1ncc(C(O)(c2ccccc2)c2ccc(C)cc2)n1C (stereo not drawn) | -2.1 | 94.6* | -24.6 | -8.9 | 2.2 | -7.7
COc1ccccc1C1CCN(Cc2cccc([N+](=O)[O-])c2)CC1 | -5.5 | 35.3* | -22.3 | -6.6 | 1.5 | -8.3
COC(=O)c1cc(OC)nc2ccc(Br)cc12 | 7.2 | 2.9 | 3.7 | -9.9 | 12.3 | -1.4

Screens deposited in PubChem BioAssay by The Scripps Research Institute Molecular Screening Center.
